Reference: ChEMBL document CHEMBL1153263, “3-Acrylamide-4-aryloxyindoles: synthesis, biological evaluation and metabolic stability of potent and selective EP3 receptor antagonists” (Bioorg Med Chem Lett, 2009)

How the values were obtained:
[1] = target: T1, Prostaglandin E2 receptor EP3 subtype (Homo sapiens, UniProt P43115); experiment: Displacement of [3H]PGE2 from human EP3 receptor at 20 uM in presence of normal buffer
T1 sequence (P43115 whole entry): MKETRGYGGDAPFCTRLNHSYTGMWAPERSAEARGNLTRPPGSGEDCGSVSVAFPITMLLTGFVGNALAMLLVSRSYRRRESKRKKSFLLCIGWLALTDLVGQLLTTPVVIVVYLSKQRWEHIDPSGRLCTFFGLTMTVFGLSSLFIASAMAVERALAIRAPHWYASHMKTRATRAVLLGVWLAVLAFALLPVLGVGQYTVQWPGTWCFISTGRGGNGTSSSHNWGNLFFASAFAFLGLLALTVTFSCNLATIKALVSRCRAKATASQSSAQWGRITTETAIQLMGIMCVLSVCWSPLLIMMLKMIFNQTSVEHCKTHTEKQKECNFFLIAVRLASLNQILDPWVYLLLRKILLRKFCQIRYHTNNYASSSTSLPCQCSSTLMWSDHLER

[2] = Metabolic stability in rat liver microsome assessed as compound remaining at 5 uM after 30 mins; format: ADME; conditions: liver microsomes, read-out: Stability
Summary of the method: (§1)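 Liver microsomes at 0.8 mg/mL protein incubated with compound at 5 µM. Percent parent remaining after 30 min measured by LC–MS/MS.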

[3] = Metabolic stability in mouse liver microsome assessed as compound remaining at 5 uM after 30 mins; format: ADME; conditions: liver microsomes, read-out: Stability; summary of the method: as §1
[4] = Metabolic stability in monkey liver microsome assessed as compound remaining at 5 uM after 30 mins; format: ADME, Macaca mulatta; conditions: rhesus monkey, liver microsomes; read-out: Stability; summary of the method: as §1
[5] = Metabolic stability in dog liver microsome assessed as compound remaining at 5 uM after 30 mins; format: ADME, Canis lupus familiaris; conditions: liver microsomes, read-out: Stability; summary of the method: as §1
[6] = target: Prostacyclin receptor (Homo sapiens, UniProt P43119); experiment: Displacement of radioligand from IP receptor
Chain of Prostacyclin receptor (P43119 whole entry): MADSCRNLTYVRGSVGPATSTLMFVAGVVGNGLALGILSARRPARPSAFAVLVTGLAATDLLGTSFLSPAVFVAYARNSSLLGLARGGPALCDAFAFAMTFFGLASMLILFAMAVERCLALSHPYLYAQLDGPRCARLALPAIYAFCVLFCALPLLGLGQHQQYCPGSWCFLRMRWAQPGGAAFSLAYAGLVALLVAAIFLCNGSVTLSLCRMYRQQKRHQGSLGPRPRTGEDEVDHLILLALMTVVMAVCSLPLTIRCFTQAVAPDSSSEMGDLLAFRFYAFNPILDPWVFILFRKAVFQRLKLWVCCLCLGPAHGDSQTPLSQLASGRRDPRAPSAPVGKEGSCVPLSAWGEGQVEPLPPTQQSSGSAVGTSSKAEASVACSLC

[7] = target: Prostaglandin E2 receptor EP2 subtype (Homo sapiens, UniProt P43116); experiment: Displacement of radioligand from EP2 receptor
Chain of Prostaglandin E2 receptor EP2 subtype (P43116 whole entry): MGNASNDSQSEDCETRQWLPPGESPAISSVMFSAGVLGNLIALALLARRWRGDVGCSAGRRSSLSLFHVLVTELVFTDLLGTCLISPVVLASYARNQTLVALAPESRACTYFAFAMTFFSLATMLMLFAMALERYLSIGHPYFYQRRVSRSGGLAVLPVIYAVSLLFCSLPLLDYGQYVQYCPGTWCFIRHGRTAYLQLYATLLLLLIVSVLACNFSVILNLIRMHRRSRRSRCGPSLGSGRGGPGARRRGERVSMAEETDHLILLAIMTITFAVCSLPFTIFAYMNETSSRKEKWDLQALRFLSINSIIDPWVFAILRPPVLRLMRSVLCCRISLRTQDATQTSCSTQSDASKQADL

[8] = tested on: Brain; experiment: Brain concentration in NMRI mouse at 2 mg/kg, iv; format: ADME, organism-based; design: dose 2 mg/kg, route intravenous; conditions: in vivo
Summary of the method: (§2)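 Mouse iv exposure screen. Plasma and brain concentrations sampled 15 min after dosing.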

[9] = target: T2, Prostaglandin E2 receptor EP1 subtype (Homo sapiens, UniProt P34995); experiment: Displacement of radioligand from EP1 receptor
T2 sequence (P34995 whole entry): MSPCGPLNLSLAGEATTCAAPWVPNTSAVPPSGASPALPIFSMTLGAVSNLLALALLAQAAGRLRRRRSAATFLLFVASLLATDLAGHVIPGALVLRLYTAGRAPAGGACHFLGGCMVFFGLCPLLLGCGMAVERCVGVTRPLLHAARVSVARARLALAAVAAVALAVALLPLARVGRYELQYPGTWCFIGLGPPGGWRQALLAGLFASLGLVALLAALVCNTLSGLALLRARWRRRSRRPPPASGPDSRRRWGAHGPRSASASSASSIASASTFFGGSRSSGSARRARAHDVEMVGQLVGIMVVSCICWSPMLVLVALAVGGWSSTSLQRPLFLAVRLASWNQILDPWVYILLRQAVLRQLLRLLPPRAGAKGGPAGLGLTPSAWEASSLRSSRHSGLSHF

[10] = target: T1, Prostaglandin E2 receptor EP3 subtype; experiment: Displacement of [3H]PGE2 from human EP3 receptor at 20 uM in presence of 10% human serum
[11] = target: Prostaglandin E2 receptor EP4 subtype (Homo sapiens, UniProt P35408); experiment: Displacement of radioligand from EP4 receptor
Chain of Prostaglandin E2 receptor EP4 subtype (P35408 whole entry): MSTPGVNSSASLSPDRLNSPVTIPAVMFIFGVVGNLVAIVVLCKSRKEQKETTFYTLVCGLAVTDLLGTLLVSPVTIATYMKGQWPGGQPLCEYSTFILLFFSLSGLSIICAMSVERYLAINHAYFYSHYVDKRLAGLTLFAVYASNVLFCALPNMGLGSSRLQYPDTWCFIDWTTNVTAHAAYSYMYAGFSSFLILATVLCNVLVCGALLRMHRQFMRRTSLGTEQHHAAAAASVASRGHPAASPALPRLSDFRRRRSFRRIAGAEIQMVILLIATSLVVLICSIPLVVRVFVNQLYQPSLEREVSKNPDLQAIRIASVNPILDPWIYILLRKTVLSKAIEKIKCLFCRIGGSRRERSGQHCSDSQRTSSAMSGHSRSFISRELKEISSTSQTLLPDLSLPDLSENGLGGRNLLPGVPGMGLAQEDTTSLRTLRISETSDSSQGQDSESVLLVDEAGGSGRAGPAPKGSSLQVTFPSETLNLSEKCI

[12] = tested on: Mus musculus; experiment: Plasma concentration in NMRI mouse at 2 mg/kg, iv; format: ADME, organism-based; design: dose 2 mg/kg, route intravenous; conditions: in vivo; summary of the method: as §2
[13] = Antiplatelet activity against rat platelet assessed as platelet aggregation; format: functional, cell-based
[14] = Metabolic stability in human liver microsome assessed as compound remaining at 5 uM after 30 mins; format: ADME; conditions: liver microsomes, read-out: Stability; summary of the method: as §1
[15] = target: T3, Prostaglandin E2 receptor EP3 subtype (Homo sapiens) (UniProt P43115); experiment: Ratio IC50 for human EP3 receptor in presence of human serum to IC50 for human EP3 in absence of human serum
T3 sequence (whole entry): T1 sequence (P43115 whole entry)

[16] = target: Prostaglandin F2-alpha receptor (Homo sapiens, UniProt P43088); experiment: Displacement of radioligand from FP receptor
Chain of Prostaglandin F2-alpha receptor (P43088 whole entry): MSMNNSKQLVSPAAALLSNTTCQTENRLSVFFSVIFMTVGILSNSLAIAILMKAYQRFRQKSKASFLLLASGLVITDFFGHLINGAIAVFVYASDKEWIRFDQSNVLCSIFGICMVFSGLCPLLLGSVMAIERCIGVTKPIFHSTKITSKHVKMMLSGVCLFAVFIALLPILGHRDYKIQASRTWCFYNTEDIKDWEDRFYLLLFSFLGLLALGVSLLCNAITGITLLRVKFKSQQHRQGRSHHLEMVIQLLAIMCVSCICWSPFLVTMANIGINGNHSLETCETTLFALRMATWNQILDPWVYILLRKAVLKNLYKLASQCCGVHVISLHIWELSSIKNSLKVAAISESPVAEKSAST

[17] = target: T1, Prostaglandin E2 receptor EP3 subtype; experiment: Antagonist activity at human EP3-2 receptor expressed in CHOK1 cells; format: functional, cell-based, CHO-K1
Summary of the method: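 Stably transfected CHO-K1 cells expressing hEP3II, plated at 10⁵ cells/well and cultured overnight at 37 °C, 5% CO2. Washed with PBS, pre-incubated 30 min at 37 °C in serum-free medium with 1 mM IBMX. Stimulated with PGE2 (5×10⁻⁹ M) plus forskolin (5×10⁻⁶ M) ± compound (10⁻⁴–10⁻¹³ M) for 10 min at 37 °C. cAMP measured by EIA; EC50 from sigmoid non-linear regression.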

[18] = Antiplatelet activity against human platelet assessed as platelet aggregation; format: functional, cell-based

| Compound | IC50 [1] [nM] | remaining at 0.5 h, 5 µM [2] [%] | IC50 [7] [nM] | IC50 [9] [nM] | IC50 [10] [nM] | IC50 [11] [nM] | remaining at 0.5 h, 5 µM [14] [%] | Ratio IC50 [15] | IC50 [16] [nM] | other results |
| --- | --- | --- | --- | --- | --- | --- | --- | --- | --- | --- |
| Cn1cc(/C=C/C(=O)NS(=O)(=O)c2ccc(F)c(F)c2)c2c(Oc3ccc4ccccc4c3)cccc21 | 7.4 | 24.6 | 12500 | 1420 | 15.9 | 12500 | 63.6 | 2.1 | 3590 | remaining at 0.5 h, 5 µM [3]: 62%; remaining at 0.5 h, 5 µM [4]: 59%; remaining at 0.5 h, 5 µM [5]: 69.7%; IC50 [6]: 1880 nM; Drug uptake [8]: 55.7 ng/mL; Cp [12]: 3420 ng/mL; EC50 [13]: 12.8 nM |
| Cn1cc(/C=C/C(=O)NS(=O)(=O)c2ccc(F)c(F)c2)c2c(Oc3ccc(F)c(Cl)c3)cccc21 | 26.9 | 32 | > 10000 | – | 81.5 | > 10000 | 91.5 | 3 | 1820 | IC50 [6]: 4100 nM |
| Cn1cc(/C=C/C(=O)NS(=O)(=O)c2ccc(F)c(F)c2)c2c(Oc3ccc(Cl)c(Cl)c3)cccc21 | 12.4 | 14.9 | 4200 | > 10000 | 50.8 | 20400 | 58.8 | 4.1 | 2400 | – |
| Cn1cc(/C=C/C(=O)NS(=O)(=O)c2cc(F)c(F)cc2F)c2c(Oc3ccc(Cl)cc3F)cccc21 | 4.4 | – | – | – | 156 | – | – | 35.6 | – | – |
| Cn1cc(/C=C/C(=O)NS(=O)(=O)c2cccc(Cl)c2)c2c(Oc3ccc4ccccc4c3)cccc21 | 15.7 | 33.3 | – | – | 35 | – | 79 | 2.2 | – | remaining at 0.5 h, 5 µM [5]: 80.6% |
| Cn1cc(/C=C/C(=O)NS(=O)(=O)c2ccc(F)c(F)c2)c2c(Oc3ccc(F)c(F)c3)cccc21 | 4.7 | – | – | – | 196 | – | – | 41.9 | – | – |
| Cn1cc(/C=C/C(=O)NS(=O)(=O)c2ccc(F)c(F)c2)c2c(Oc3ccc(F)cc3Cl)cccc21 | 13.8 | – | – | – | 146 | – | – | 10.5 | – | – |
| Cn1cc(/C=C/C(=O)NS(=O)(=O)c2cc(F)c(F)cc2F)c2c(Oc3ccc(F)cc3Cl)cccc21 | 18.1 | – | – | – | 316 | – | – | 17.5 | – | – |
| Cn1cc(/C=C/C(=O)NS(=O)(=O)c2cc(F)c(F)cc2F)c2c(Oc3ccc(Cl)cc3Cl)cccc21 | 3.2 | 39.1 | 9300 | – | 16.7 | > 10000 | 74.7 | 5.2 | 3570 | – |
| Cn1cc(/C=C/C(=O)NS(=O)(=O)c2cc(F)c(F)cc2F)c2c(Oc3ccc(F)c(Cl)c3)cccc21 | 9.7 | – | > 10000 | > 10000 | 61.1 | > 10000 | – | 6.3 | 3160 | – |
| Cn1cc(/C=C/C(=O)NS(=O)(=O)c2cc(F)c(F)cc2F)c2c(Oc3ccc(Cl)c(F)c3)cccc21 | 6.7 | – | 10000 | 1370 | 53.9 | 10000 | – | 8 | 2230 | – |
| Cn1cc(/C=C/C(=O)NS(=O)(=O)c2ccc(F)c(F)c2)c2c(Oc3ccc(Cl)cc3F)cccc21 | 7.2 | 40 | > 10000 | > 10000 | 124 | > 10000 | 113 | 17.2 | 3190 | IC50 [6]: > 10000 nM |
| Cn1cc(/C=C/C(=O)NS(=O)(=O)c2ccc(F)c(F)c2)c2c(Oc3ccc(Cl)cc3Cl)cccc21 | 11.8 | 30.6 | 9600 | 3860 | 23.7 | 14600 | 74.7 | 2 | 1970 | remaining at 0.5 h, 5 µM [3]: 69%; remaining at 0.5 h, 5 µM [4]: 53.8%; remaining at 0.5 h, 5 µM [5]: 104%; EC50 [17]: 26.1 nM |
| Cn1cc(/C=C/C(=O)NS(=O)(=O)c2ccc(F)c(F)c2)c2c(Oc3ccc4ncccc4c3)cccc21 | 1.9 | – | – | – | 130 | – | – | 68.7 | – | – |
| Cn1cc(/C=C/C(=O)NS(=O)(=O)c2cccc(F)c2)c2c(Oc3ccc4ccccc4c3)cccc21 | 17.5 | – | – | – | 116 | – | – | 6.6 | – | – |
| Cn1cc(/C=C/C(=O)NS(=O)(=O)c2cc(F)c(F)cc2F)c2c(Oc3ccc(Cl)c(Cl)c3)cccc21 | 2.6 | – | 7680 | 5320 | 45.2 | 13000 | – | 17.1 | 4640 | – |
| Cn1cc(/C=C/C(=O)NS(=O)(=O)c2c(F)cccc2F)c2c(Oc3ccc4ccccc4c3)cccc21 | 5.9 | – | – | – | 710 | – | – | 121 | – | – |
| Cn1cc(/C=C/C(=O)NS(=O)(=O)c2cc(Cl)c(Cl)s2)c2c(Oc3ccc4ccccc4c3)cccc21 | 4.6 | – | – | – | 89.6 | – | – | 19.4 | – | – |
| Cn1cc(/C=C/C(=O)NS(=O)(=O)c2cc(F)c(F)cc2F)c2c(Oc3ccc4ccccc4c3)cccc21 | 9.2 | 32 | – | – | 28 | – | 91.2 | 3.1 | – | remaining at 0.5 h, 5 µM [5]: 90.4%; Drug uptake [8]: 29.1 ng/mL; Cp [12]: 1518 ng/mL; EC50 [13]: 11.6 nM; EC50 [18]: 8.1 nM |
| Cn1cc(/C=C/C(=O)NS(=O)(=O)c2ccc(F)c(F)c2)c2c(Oc3cnc4ccccc4n3)cccc21 | 6.1 | – | – | – | 217 | – | – | 35.3 | – | – |
| Cn1cc(/C=C/C(=O)NS(=O)(=O)c2ccc(F)c(F)c2)c2c(Oc3ccc(Cl)cc3)cccc21 | 27.3 | – | – | – | 776 | – | – | 28.4 | – | – |
